Compounds with a hit are over-represented: about 12% of the library has one in this group of screens.
ROMK primary: modulates human ROMK potassium channel activity; 130,000 compounds, 2% hits; B-score at 10 µM; Tet-inducible ROMK, thallium flux fluorescence; actives lie on both sides; P48048;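 active = signal ratio slope over the read window, or its plate-corrected B-score, at least 3 SD from the plate mean, either direction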;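 note: B-score of the F/F0 ratio slope over 7 to 12 s after thallium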
Target sequence (P48048 whole entry, looked up): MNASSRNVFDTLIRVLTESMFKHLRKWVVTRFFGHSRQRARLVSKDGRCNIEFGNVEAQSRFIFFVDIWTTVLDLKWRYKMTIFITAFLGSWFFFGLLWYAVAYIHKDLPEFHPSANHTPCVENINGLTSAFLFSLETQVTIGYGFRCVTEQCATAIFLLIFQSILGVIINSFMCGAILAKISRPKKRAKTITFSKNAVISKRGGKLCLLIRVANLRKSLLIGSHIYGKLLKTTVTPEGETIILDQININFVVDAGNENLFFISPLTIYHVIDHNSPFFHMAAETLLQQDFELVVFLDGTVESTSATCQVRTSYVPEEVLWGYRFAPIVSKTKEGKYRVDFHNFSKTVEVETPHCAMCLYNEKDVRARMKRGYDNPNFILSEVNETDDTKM
Diaph inh CS: counter-screen for diaphorase-based assays: diaphorase inhibitors and chemical oxidizers; diaphorase resazurin-to-resorufin fluorescence, NADH, 16 min; bacterial (C. kluyveri) enzyme, not human; inhibition, % at 20 µM; 190,000 compounds, 0.69% hits; AID 1217;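 active = primary screen inhibition at 20 µM above a set limit, cut at about 50% in these data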;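 note: plate controls were DMSO with full reaction for no effect and wells lacking NADH for full effect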
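Assay system: diaphorase enzyme from Clostridium kluyveri; Input: enzyme working solution with 0.14 U/mL diaphorase; Timing: 16 min at room temperature; Technique: resorufin fluorescence, excitation 544 nm, emission 590 nm; Benchmarks: positive control minus NADH, DMSO neutral control.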
KCC2 mod: modulates chloride dependent transport by human KCC2 | AID 1456 | Q9H2X9 | 190,000 compounds, 2.2% hits | B-score of Tl+ flux slope (higher = more flux/activation; lower = inhibition) at 10 µM | KCC2 cells, thallium flux FluoZin-2 fluorescence;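 active = thallium flux slope and its plate-corrected score both differing from the plate sample mean at a set confidence after two filtering rounds, in either direction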;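 note: slope of fluorescence scaled to starting intensity during 10 to 20 s after thallium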
Diaphorase act: diaphorase activation or chemical reduction counter-screen; 190,000 compounds, 0.005% hits; Diaphorase/resazurin coupled assay, resorufin fluorescence, 16 min; hits give high values; 1 = vehicle wells, 0 = NADH-free wells; activation factor at 20 µM; AID 1229;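 active = diaphorase activity raised at least twofold by the compound at 20 µM; inactive = activation factor below 2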
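Material: purified diaphorase enzyme from Clostridium kluyveri / Medium: HEPES pH 7.4 buffer with MgCl2 and Tween 20 / Schedule: enzyme reaction of 16 min at room temperature / Measured by: resorufin fluorescence, excitation 544 nm, emission 590 nm / Evaluation: rise in resorufin formation, marking diaphorase activation or chemical reduction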
WT yeast gro inh: growth inhibition of WT yeast, mitochondrial fusion screen | mitochondrial fusion phenotypic screen, WT strain | inhibition, % at 10 µM | 190,000 compounds, 2.1% hits | AID 1362; in the data active = inhibition above about 58%; tested in S. cerevisiae
L major viab: reduces viability of Leishmania major promastigotes; resazurin fluorescence viability; inhibition, % at 10 µM; 200,000 compounds, 9% hits; in the data active = inhibition above about 50%;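 note: promastigotes grown with compound for 44 hours at 28 °C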
KCC2 sec1: KCC2 (human) modulation, secondary assay. shares compounds with KCC2 mod. HEK293-KCC2, thallium flux, FluoZin2 fluorescence; hits give high values. normalised thallium flux (F/F0 slope) at 10 µM. 3,700 compounds, 15% hits;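 active = thallium flux slope above the same plate's solvent-only control mean plus 3 SD; inconclusive = the two replicate wells disagree; inactive = no significant difference from solvent-only control wells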
KCC2 bumet counter: thallium flux despite bumetanide block in KCC2 cells, secondary assay 3; shares compounds with KCC2 mod; HEK293-KCC2 + bumetanide/ouabain, thallium flux FluoZin2; hits give high values; normalized thallium flux at 10 µM; 3,700 compounds, 49% hits; AID 1714;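 active = thallium entry rate above the same plate's blocked-transporter control wells by more than 3 SD; inconclusive = the two repeat wells disagree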;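 note: raw slope of fluorescence over initial fluorescence between 10 and 20 s after thallium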
KCC2 secondary2: confirmation of human KCC2 transport modulators; shares compounds with KCC2 mod; HEK293-KCC2, thallium flux FluoZin2 fluorescence; actives lie on both sides; F/F0 rise rate, 10–20 s post-thallium; normalized thallium flux at 10 µM; 3,700 compounds, 23% hits; AID 1715;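 active = thallium flux slope more than 3 SD above or below the plate's solvent-only control mean, mostly below; inconclusive = the two repeat wells disagreed; inactive = no significant shift from solvent-only controls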;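 note: raw slope with 0.1% DMSO as baseline and bumetanide as block control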
HEK counter1: counter-screen for KCC2 modulators: effect in parental HEK293 cells | shares compounds with KCC2 mod | thallium flux FluoZin2, ouabain; baseline-ratio fluorescence slope, 10–20 s after thallium | thallium flux rate (normalised fluorescence) at 10 µM | 3,700 compounds, 46% hits | AID 1716;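 active = thallium flux rate significantly above the same plate's solvent-only control wells, beyond their mean plus 3 SD; inconclusive = the two replicate wells gave conflicting results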
KCC2 retest ouab: KCC2 (human) modulation, ouabain retest | shares compounds with KCC2 mod | HEK293-KCC2, thallium flux FluoZin2 fluorescence; bidirectional: low = inhibitor, high = activator | raw Tl+ flux slope (below DMSO = inhibition, above = activation) at 10 µM | 3,700 compounds, 48% hits | AID 1717;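 active = thallium flux slope beyond 3 SD from same-plate DMSO control mean in most replicates, usually higher, sometimes lower; inconclusive = repeat tests gave conflicting results; inactive = no significant difference from controls in most replicates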;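 note: slope of initial-normalized fluorescence between seconds 10 and 20 after thallium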
HEK counter2: parental HEK flux effect, counter-screen 2; thallium flux slope at 10 µM; shares compounds with KCC2 mod; HEK293 parental, thallium flux FluoZin-2 fluorescence slope; 3,700 compounds, 33% hits;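 active = thallium flux slope above the same plate's solvent-control mean plus 3 SD in both duplicate wells; inconclusive = duplicate wells that disagreed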;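 note: run without ouabain in cells lacking the KCC2 cotransporter; slope of fluorescence scaled to its starting value between 10 and 20 s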
Numbers without * were called inactive; ? = inconclusive; . = no result given.

SMILES | ROMK primary | Diaph inh CS | KCC2 mod | Diaphorase act | WT yeast gro inh | L major viab | KCC2 sec1 | KCC2 bumet counter | KCC2 secondary2 | HEK counter1 | KCC2 retest ouab | HEK counter2
Cc1ccc(S(=O)(=O)N(C)c2ccc(C(=O)N3CCc4ccccc4C3)cc2)cc1 | -0.33 | 26 | -4.8* | 0.7 | 33 | 0 | 0.014 | 0.0039 | 0.024* | ? | 0.013* | 0.0095
O=c1c2cccnc2[nH]c(=S)n1CCC1=CCCCC1 | . | 7 | 68* | 0.9 | -10 | 5 | 0.041* | 0.16* | 0.051* | 0.074* | 0.085* | 0.047*
Cc1cc(CN(C)C(=O)CC2C(=O)NCCN2Cc2c(F)cccc2Cl)on1 (stereo not given) | . | . | 7.9* | . | . | . | 0.016 | 0.0048 | 0.028 | 0.0076 | 0.016 | 0.01
Cc1cc(C(=O)CCC(=O)N2CCN(S(=O)(=O)c3cccs3)CC2)c(C)s1 | . | 24 | -5* | 0.8 | 0 | 88* | 0.0061 | 0.004 | ? | ? | 0.016 | 0.0091
COc1ccc(N/C=C\C(=O)c2ccc3c(c2)OCO3)cc1 | 0.56 | 0 | 0.25 | 1 | -10 | 6 | . | . | . | . | . | .
COc1ccc(-n2c(SCC(=O)N3CCN(c4ccccc4)CC3)nc3c(c2=O)SCC3)cc1 | . | 36 | -7.3* | 0.6 | -9 | 12 | 0.0056 | 0.0039 | 0.024* | ? | 0.012* | 0.01
CCSc1cc(N2CCOCC2)nc(-c2ccc(Cl)cc2)n1 | 0.49 | -4 | -0.22 | 1 | -2 | -2 | . | . | . | . | . | .
CC(NC(=O)c1ccco1)C(=O)OCc1cccc(Cl)c1 (stereo not given) | 0.13 | -2 | 6.1* | 1 | -19 | -6 | 0.0099 | 0.0057 | 0.035 | 0.0064 | 0.02 | 0.01
O=C(NNC(=S)NC(=O)c1sc2ccccc2c1Cl)c1ccc(Cl)cc1 | 2.1 | 25 | 25* | 0.7 | 30 | -4 | 0.017* | 0.053* | ? | 0.037* | 0.052* | 0.013*
COc1ccccc1-c1nnc(SCC(=O)O)n1-c1ccc(C)cc1 | -0.038 | . | 0.19 | . | -1 | -7 | . | . | . | . | . | .
O=C(Nc1ccc(N2CCOCC2)c(Cl)c1)c1cccnc1 | -0.68 | 11 | -0.61 | 0.9 | 18 | -4 | . | . | . | . | . | .
Cc1nn(CC(=O)Nc2cccnc2N2CCOCC2)c(=O)c2ccccc12 | . | 18 | . | 0.8 | 10 | . | . | . | . | . | . | .
Cc1cc(-c2ccccc2)nc2cc(C(=O)NCCCn3ccnc3)nn12 | . | -6 | -0.33 | 1.1 | 1 | 1 | . | . | . | . | . | .
COc1c(F)c(F)c(C(=O)Nc2ccc(-c3nc4ccccc4[nH]3)cc2)c(F)c1F | 0.43 | -4 | -1.4 | 1 | -15 | -4 | . | . | . | . | . | .
O=C(NNC(=S)Nc1ccc(Cl)cc1)c1ccccc1OC(F)F | -2.1 | 14 | 5.2* | 0.9 | 12 | -1 | 0.0071 | 0.023* | 0.033 | 0.02* | 0.029* | 0.013*
CCN(CC)S(=O)(=O)c1ccc2nc(CCl)[nH]c2c1 | -0.093 | 22 | -0.087 | 0.8 | -11 | 1 | . | . | . | . | . | .
O=C(Cn1c(-c2ccccc2)noc1=O)N1CCC(Cc2ccccc2)CC1 | 0.0051 | 16 | -5.2* | 0.8 | -4 | 39 | 0.0098 | 0.0068 | 0.028* | 0.0037 | 0.015* | 0.012
CCOC(=O)c1c(C)[nH]c(N=Nc2ccccc2)c1C | . | 17 | 5.2* | 0.8 | 75* | 6 | 0.01 | 0.0097* | 0.036 | 0.0091* | ? | ?
COc1ccc(CCNC(=O)c2c(C)nc3ccccn23)cc1 | -0.6 | 7 | -0.73 | 0.9 | 0 | -1 | . | . | . | . | . | .
Cc1ccc(NC(=O)CCC(=O)NNC(=O)COc2ccccc2)c(C)c1 | 0.14 | 4 | 1.2 | 1 | 7 | -4 | . | . | . | . | . | .
COCCNc1oc(-c2ccccc2Cl)nc1C#N | . | -1 | -3.8* | 1 | 4 | -5 | 0.0078 | 0.0055 | 0.03 | 0.0068 | 0.02 | 0.0089
COc1ccc(N(CC(=O)Nc2cccc(C)c2C)S(=O)(=O)c2c(C)n[nH]c2C)cc1 | -1.2 | 3 | . | 1 | -3 | 15 | 0.019 | 0.0051 | 0.024* | 0.0075 | 0.015 | 0.01
OCCC1CN(Cc2cn[nH]c2C2CCCCC2)CCN1C1CCCC1 (stereo not given) | -0.044 | 13 | 0.069 | 0.9 | 1 | -5 | . | . | . | . | . | .
N#Cc1ccccc1NC(=O)CSc1nccn1CCc1ccccc1 | . | 9 | -4* | 0.9 | 10 | 11 | 0.0068 | 0.005 | 0.025* | 0.0073 | 0.014* | 0.01
N=C1C(c2nc3ccccc3s2)=C(O)CN1Cc1ccco1 | . | 12 | 3.6* | 0.9 | 1 | 23 | 0.0062 | ? | 0.029 | 0.0075 | 0.018 | 0.011
SMILES | ROMK primary | Diaph inh CS | KCC2 mod | Diaphorase act | WT yeast gro inh | L major viab | KCC2 sec1 | KCC2 bumet counter | KCC2 secondary2 | HEK counter1 | KCC2 retest ouab | HEK counter2
O=C(/C=C/c1ccccc1)Nc1ccc(Br)cn1 | 0.47 | -4 | 0.19 | 1 | 6 | 1 | . | . | . | . | . | .
Nc1cccc(CN2CCCC2)c1 | 0.24 | 1 | 0.27 | 1 | 0 | -7 | . | . | . | . | . | .
Cc1cc(C)n2cc(CSc3nncn3C)nc2n1 | . | 14 | 0.5 | 0.9 | -1 | 1 | . | . | . | . | . | .
COC(=O)C1=COC(C)C2CN3CCc4c([nH]c5cc(OC)c(OC)cc45)C3CC12 (stereo not given) | . | . | 0.37 | . | . | . | . | . | . | . | . | .
COC(=O)C(Oc1ccc2c(-c3ccc(OC)cc3)cc(=O)oc2c1)c1ccccc1 (stereo not given) | . | 16 | -0.4 | 0.8 | 36 | 13 | . | . | . | . | . | .
Cc1ccccc1N(CC(=O)NCCSc1ccccn1)S(=O)(=O)c1ccccc1 | -0.018 | -3 | -2.9* | 1 | 6 | 5 | 0.008 | 0.006 | 0.031 | 0.007 | 0.019 | 0.0098
Cn1c2ccccc2c2nnc(SCN3C(=O)c4ccccc4C3=O)nc21 | . | 28 | . | 0.7 | . | . | . | . | . | . | . | .

Source: PubChem
